Screening data: PubChem BioAssay, Broad Institute
CFTR F508del cor = correctors of CFTR F508del function in bronchial epithelial cells | CFBE cells, YFP halide quenching; stimulated with forskolin plus potentiator P3; % fluorescence drop versus neutral controls | 350,000 tested, 0.36% active | activity (quench increase), % at 7.58 µM;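 active = mean added fluorescence quench of at least 8% versus neutral control, with both replicates also reaching 8%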;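 note: cells transiently co-express mutant CFTR-F508del with the halide-sensitive YFP; corrector assay measuring rescue of mutant channel to the surface after 24 h compound exposure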
E-selectin induc = E-selectin induction on HUVECs. P16581. HUVEC E-selectin immunofluorescence imaging; normalized: neutral wells 0, TNF-alpha wells 100. activation, % at 7.58 µM. 260,000 tested, 0.37% active. AID 686992;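 active = mean E-selectin-positive cell signal at least 10% of the positive control, reached in at least 60% of replicates, without over 20% cell loss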
Target sequence (P16581 whole entry, looked up): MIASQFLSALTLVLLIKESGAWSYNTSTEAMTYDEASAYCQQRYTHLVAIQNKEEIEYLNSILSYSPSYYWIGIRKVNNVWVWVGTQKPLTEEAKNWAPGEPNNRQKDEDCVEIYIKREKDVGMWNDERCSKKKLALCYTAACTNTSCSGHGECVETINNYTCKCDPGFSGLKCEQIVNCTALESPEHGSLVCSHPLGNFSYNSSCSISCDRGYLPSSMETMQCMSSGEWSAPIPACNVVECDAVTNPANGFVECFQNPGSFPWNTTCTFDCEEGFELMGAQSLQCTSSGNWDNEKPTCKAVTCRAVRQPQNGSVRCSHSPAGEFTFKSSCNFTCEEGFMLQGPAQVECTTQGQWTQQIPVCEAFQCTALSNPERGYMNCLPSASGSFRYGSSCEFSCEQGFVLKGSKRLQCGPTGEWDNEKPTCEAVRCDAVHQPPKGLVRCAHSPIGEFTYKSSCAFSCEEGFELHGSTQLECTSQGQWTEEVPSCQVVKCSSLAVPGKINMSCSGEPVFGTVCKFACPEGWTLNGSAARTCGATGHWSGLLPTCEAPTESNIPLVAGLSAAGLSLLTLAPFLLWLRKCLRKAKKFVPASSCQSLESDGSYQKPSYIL
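System: HUVEC, human umbilical vein endothelial cells; quantity: 3,000 cells/well; buffer or medium: EGM-2 medium, gelatin-coated wells; dosing: single-point compound dose; detection: immunofluorescence imaging; evaluation: % PE-positive cells; benchmarks: TNF-alpha, DMSO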
Env fusion inh = blocks HIV Env-driven cell-cell fusion | HeLa-JRFL Env/CEM21 cell fusion, luciferase | inhibition, % at 12.3 µM | 360,000 tested, 1.1% active;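 active = mean replicate inhibition score of at least 50 and every replicate individually at or above 50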;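 note: 0% = plate neutral controls and 100% = maraviroc near 300 nM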
FGF22 binding = FGF22 (human) thermal shift binding | recombinant FGF22 thermal shift, SYPRO orange fluorescence; percent of sucrose octasulfate shift, DMSO zero | AID 651658 | activity (Tm shift, normalised), % at 9.99 µM | Q9HCT0 | 340,000 tested, 1.5% active;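 active = mean Tm shift, scaled 0 neutral to 100 positive control, at about 1.3% or above, every replicate too, limit read from the data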
S100A4 MyoIIA = S100A4-myosin IIA interaction inhibition; AID 652163; P26447; inhibition, % at 10.7 µM; 360,000 tested, 0.14% active; S100A4/TAMRA-MyoIIA peptide fluorescence polarization;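 active = mean inhibition of at least 70% across replicates, with every replicate also reaching that level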
Target sequence (P26447 whole entry, looked up): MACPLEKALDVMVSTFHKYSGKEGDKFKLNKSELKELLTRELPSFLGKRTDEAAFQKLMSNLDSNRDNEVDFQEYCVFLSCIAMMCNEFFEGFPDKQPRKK
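Assay system: human S100A4 monomer with TAMRA-labelled myosin IIA peptide / Buffer or medium: Calcium-containing HEPES buffer, pH 7.2 / Reagent: TAMRA-labelled myosin IIA heavy-chain peptide probe, 5 nM / Compound: one dose per compound / Timing: polarization read 5 min after assay mix addition, stable 5–60 min / Benchmarks: neutral control DMSO, positive control TFP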
The depositor's hits bear a star; i = inactive; ? = inconclusive; nt = not tested or not shown; ! = a repeat was not active; [ ] = remark or other dose. The list is not random: actives were taken first. Their share in the collection is about 2.7%.

SMILES | CFTR F508del cor | E-selectin induc | Env fusion inh | FGF22 binding | S100A4 MyoIIA
COc1ccc(C(=O)OCc2nc(N)nc(Nc3ccccc3C)n2)cc1OC | 8.4* | 1.2 | 15.6 | 0.2 | 17.5
CCN(CC)C(=O)Cn1cc(C(=O)C(=O)N2CCN(C)CC2)c2ccccc21 | -1.4 | 0.0 | 5.0 | -0.1 | -10.6
C#CCOCCOCCOCCNc1nc(N2CCN(C(=O)[C@H]([C@@H](C)CC)n3cc(CCCCN)nn3)CC2)nc(N2CCN(C(=O)[C@H](CCCCN)n3cc(CCCC)nn3)CC2)n1 | 0.0 | 1.3 | 10.8 | 0.1 | -3.5
CC1Cc2ccccc2N1S(=O)(=O)c1cccc(C(=O)N2CCN(c3ncccn3)CC2)c1 (stereo not given) | 8.5* | nt | -28.8 | 0.1 | -5.1
CCN1/C(=C\C=C(C(C)=O)C(C)=O)Sc2ccccc21 | -5.2 | 4.6 | -3.1 | 0.7 | -21.4
Cc1nn(-c2ccccc2)c(C)c1/C=N/n1c(-c2ccc(Cl)cc2)n[nH]c1=S | nt | nt | 8.3 | -0.1 | 0.6
Cc1cccc(S(=O)(=O)N2CCCCN3[C@@H](CO)[C@@H](c4ccc(-c5cccnc5)cc4)[C@@H]3C2)c1 | 4.7 | -0.4 | nt | -0.3 | 2.5
CCN1CCN(Cc2ccc(NC(=O)c3ccc(C)c(NC(=O)c4c[nH]c5cc(C(F)(F)F)ccc5c4=O)c3)cc2C(F)(F)F)CC1 | 5.3 | -6.8 | 105.8*! | -0.3 | 0.6
C=C1CCN([C@H](C(=O)OCc2ccc(C)cc2)C(C)C)S(=O)(=O)c2ccccc21 | -0.9 | -0.9 | 79.9* | -0.1 | -0.9
C[C@@H]1CN([C@H](C)CO)C(=O)CCCn2nncc2CO[C@@H]1CN(C)CC1CCCC1 | -0.6 | 0.1 | nt | 0.0 | 9.4
Oc1[nH]c2ccc(Br)cc2c1N=Nc1ccc(C(F)(F)F)cn1 | 1.0 | nt | 3.2 | 44.1* | -3.5
Cc1ccc(S(=O)(=O)NC(Cc2ccccc2)C(=O)O)cc1C (stereo not given) | -1.1 | 58.5* | 2.6 | 0.1 | -2.4
C[C@@H]1CN([C@@H](C)CO)C(=O)Cc2cc(NC(=O)Nc3ccc4c(c3)OCO4)ccc2O[C@H]1CN(C)Cc1ccc(Cl)c(Cl)c1 | -3.2 | 14.7 | 57.4*[16.7 µM] | 0.6 | 11.7
Cc1ccc(N2C(=O)N3[C@H](c4ccc(Cl)cc4)[C@@H]4C(=O)N(C5CCCCC5)C(=O)[C@@H]4[C@]3(Cc3ccccc3)C2=O)cc1 | 1.6 | -0.3 | 42.8 | 0.6 | -5.0
COc1cnc(-c2cccc(C(F)(F)F)c2)nc1OC | -2.6 | ? | -25.1 | 43.3* | -10.7
COc1cc(/C=C/C(=O)OCC(=O)NCCc2ccccc2)cc(OC)c1OC | -3.0 | nt | 28.2 | 43.6* | 2.1
C[C@@H]1CN([C@H](C)CO)C(=O)Cc2cc(NC(=O)Cc3ccccc3)ccc2O[C@H]1CN(C)S(C)(=O)=O | 1.5 | 67.9* | 10.9[16.7 µM] | 0.3 | -1.9
C[C@H]1CCCCO[C@@H](CN(C)Cc2ccc3c(c2)OCO3)[C@@H](C)CN([C@@H](C)CO)C(=O)c2cc(NC(=O)Nc3ccccc3)ccc2O1 | -2.5 | 2.1 | 60.0*[16.7 µM] | -0.5 | 9.6
COc1ccc(OC)c(C2CC(c3ccccc3)=NN2C(=S)Nc2ccccc2)c1 (stereo not given) | 11.5* | 0.0 | -9.2 | 0.0 | 2.1
C[C@H](CO)N1C[C@H](C)[C@@H](CN(C)C(=O)Nc2ccccc2)Oc2ncc(C#CC3CCCC3)cc2C1=O | 0.8 | 0.6 | -6.5[16.7 µM] | -0.2 | -9.7
COc1ccc(-c2cnn3c(N)c(S(=O)(=O)c4ccccc4)cnc23)cc1 | nt | nt | 14.7 | nt | nt
O=C(C[C@@H]1CC[C@H]2[C@@H](COC[C@@H](O)CN2Cc2ccccc2F)O1)N[C@@H]1CCN(Cc2ccccc2)C1 | 5.0 | 0.1 | nt | 0.0 | 0.1
CCN1C(=O)C(CC(=O)Nc2ccc(OC)cc2)N(Cc2cccs2)C1=S (stereo not given) | 0.2 | nt | nt | 0.5 | 1.8
C/C=C/c1ccc([C@H]2[C@@H](CO)N(C(=O)NC(C)C)[C@H]2CNC(C)=O)cc1 | 1.3 | 0.2 | nt | nt | 4.2
COc1ccc(NC(=O)N(C)C[C@H]2Oc3ccc(NC(=O)Cn4cnnn4)cc3C(=O)N([C@@H](C)CO)C[C@@H]2C)cc1 | -0.9 | 0.7 | nt | 0.2 | -1.2
SMILES | CFTR F508del cor | E-selectin induc | Env fusion inh | FGF22 binding | S100A4 MyoIIA
COCCCn1cc(C(=O)c2cc(OC)ccc2OCC(=O)N2CCCCC2C)cc(C#N)c1=O (stereo not given) | 1.3 | nt | 16.5 | 0.0 | -2.5
O=C(c1cc(-c2ccc(Cl)cc2Cl)on1)N1CCCC1 | 1.9 | 0.7 | -79.8 | 43.6* | 1.6
O=C(CN1CCN(S(=O)(=O)c2ccccc2)CC1)Nc1ccccc1Cl | 8.5* | nt | 4.8 | 0.2 | -0.8
N/N=C1\CCCc2c1[nH]c1ccc([N+](=O)[O-])cc21 | -3.9 | -0.1 | 41.9 | -0.2 | -8.6
Cc1cc(C)cc(C(=O)N2CCN=C2c2ccccc2)c1 | -1.7 | nt | -217.2 | 43.2* | -9.3
O=c1[nH][nH]c(-c2ccccc2)c1C=Nc1ccc(F)cc1F | 0.0 | nt | 7.8 | 43.9* | -7.6
COc1ccc(S(=O)(=O)Nc2ccc3c(c2)CC(=O)N([C@H](C)CO)C[C@H](C)[C@H](CN(C)S(=O)(=O)c2cccs2)O3)cc1 | 1.9 | 0.6 | 62.1*[16.7 µM] | -0.4 | -6.7
C[C@H](CO)N1C[C@H](C)[C@@H](CN(C)C(=O)C2CC2)Oc2cc(C#Cc3ccccn3)ccc2S1(=O)=O | -0.2 | 0.2 | -30.8[16.7 µM] | -0.5 | 5.5
Cc1cc(C)cc(NC(=S)N(Cc2ccc(Br)cc2)Cc2ccc(C(=O)O)cc2)c1 | -2.0 | nt | -7.1 | 42.5 | -3.0
O=C1CCN(CCCN2CCC(=O)NC2=S)C(=S)N1 | -1.1 | 0.0 | nt | 43.7* | 2.0
O=Cc1ccccc1OCc1ccc2c(c1)OCO2 | 10.9* | 0.2 | -151.4 | 0.0 | -1.5
C/C(=N\NC(=O)c1cc(C)[nH]n1)c1cccs1 | 0.8 | nt | -16.1 | 43.7* | -3.3
CCOC(=O)CSc1ccc(C(=O)Nc2ccc(OC)cc2)cn1 | -6.1 | nt | -12.5 | 43.2* | -1.2
CCS(=O)(=O)N1CCCCN2[C@@H](CO)[C@H](c3ccc(C#Cc4ccccc4OC)cc3)[C@@H]2C1 | -1.9 | 0.7 | nt | -0.5 | -10.9
CCCCCCCCN1C(=O)[C@H](CC(=O)NCc2cccc3ccccc23)C[C@@]2(C(=O)OC)CC(C)(C)CC=C12 | -2.6 | -0.5 | 57.8* | -0.9 | 1.1
CN=c1scc(-c2ccccc2F)n1/N=C/c1ccc[nH]1 | -0.1 | nt | 66.6* | -0.2 | 20.5
C/C=C/c1cnc2c(c1)C(=O)N([C@@H](C)CO)C[C@@H](C)[C@H](CN(C)C(=O)Nc1ccc(OC)cc1)O2 | 0.2 | 0.8 | 5.4[16.7 µM] | -0.8 | 11.3
C[C@@H]1CCCCO[C@@H](CN(C)CC2CCCCC2)[C@@H](C)CN([C@@H](C)CO)C(=O)c2cc(NC(=O)Nc3cccc4ccccc34)ccc2O1 | -2.5 | 1.1 | 3.0[16.7 µM] | 1.5* | 14.5
C[C@@H]1CN([C@@H](C)CO)C(=O)c2cc(NC(=O)Nc3ccc(C(F)(F)F)cc3)ccc2O[C@H]1CN(C)C(=O)Nc1ccc2c(c1)OCO2 | -2.4 | -0.7 | nt | 0.6 | -5.0
Cc1ccc(SCC(=O)Nc2nccs2)cc1 | 2.6 | -0.1 | -34.5 | 43.4* | -11.1
CCNC(=O)[C@@H]1[C@@H](CO)[C@@H]2Cn3c(ccc(-c4ccccc4F)c3=O)[C@@H]2N1C | -0.7 | 0.0 | nt | 0.0 | -24.8
O=C1N=c2ccccc2=C1c1sc(NS(=O)(=O)Cc2ccccc2)nc1O | -1.3 | -1.1 | 2.1 | 1.3* | -3.0
O=C(N/C(=C/c1cccnc1)C(=O)N1CCOCC1)c1ccccc1 | 3.4 | -0.2 | 8.3 | 43.2* | 0.0
